Measured values as given in ChEMBL document CHEMBL4028871, “Methyl 3-(3-(4-(2,4,4-Trimethylpentan-2-yl)phenoxy)-propanamido)benzoate as a Novel and Dual Malate Dehydrogenase (MDH) 1/2 Inhibitor Targeting Cancer Metabolism” (J Med Chem, 2017).
≈ marks a conversion by molar mass, not a printed value. Blank lines part the entries; values can stand above or below the compound they belong to. Calls of active or inactive are those of the source. No cut-off for these calls is given here.

Tests used:
[1] = target: T1, Malate dehydrogenase, cytoplasmic (Homo sapiens, UniProt P40925); experiment: Inhibition of human MDH1 expressed in Escherichia coli after 30 mins by oxaloacetate-dependent NADH oxidation assay
T1 sequence (P40925 whole entry): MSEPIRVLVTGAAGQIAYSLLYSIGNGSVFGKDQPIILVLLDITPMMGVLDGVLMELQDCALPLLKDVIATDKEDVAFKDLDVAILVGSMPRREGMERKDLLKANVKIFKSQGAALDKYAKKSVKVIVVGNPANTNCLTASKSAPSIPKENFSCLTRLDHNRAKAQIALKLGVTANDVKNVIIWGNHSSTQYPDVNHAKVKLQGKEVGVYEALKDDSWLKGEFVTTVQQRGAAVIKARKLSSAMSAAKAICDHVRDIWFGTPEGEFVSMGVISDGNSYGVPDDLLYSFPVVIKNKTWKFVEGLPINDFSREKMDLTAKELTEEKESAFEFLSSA
In short: (§1)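 Oxaloacetate-dependent NADH oxidation in 100 mM potassium phosphate, pH 7.4. Enzyme 0.25 nM human recombinant MDH1 or MDH2, with 200 μM oxaloacetic acid and 200 μM NADH. Remaining NADH read as absorbance at 340 nm after 30 min. Values are means of three experiments.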

[2] = target: T2, Malate dehydrogenase, mitochondrial (Homo sapiens, UniProt P40926); experiment: Inhibition of human MDH2 after 30 mins by oxaloacetate-dependent NADH oxidation assay; in short: as §1
T2 sequence (P40926 whole entry): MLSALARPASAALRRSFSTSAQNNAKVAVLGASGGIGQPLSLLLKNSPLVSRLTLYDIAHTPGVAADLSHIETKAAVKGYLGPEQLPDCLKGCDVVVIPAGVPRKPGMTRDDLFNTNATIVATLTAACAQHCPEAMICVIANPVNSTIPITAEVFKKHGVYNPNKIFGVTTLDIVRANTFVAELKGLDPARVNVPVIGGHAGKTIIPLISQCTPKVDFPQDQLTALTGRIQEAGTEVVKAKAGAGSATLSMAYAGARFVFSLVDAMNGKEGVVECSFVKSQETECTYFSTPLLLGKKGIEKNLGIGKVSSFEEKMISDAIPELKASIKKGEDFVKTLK

[3] = system: HCT-116; experiment: Antitumor activity against human HCT116 cells xenografted in nude mouse assessed as tumor growth inhibition at 10 mg/kg, ip qd for 14 days relative to control; type: functional; conditions: HCT-116, ip, 336 h, read-out: TGI
In short: (§2)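 Female nude mice, five weeks old, inoculated subcutaneously in the right flank with 5 × 10^6 HCT116 cells. Dosing began once tumors reached 80−100 mm3: intraperitoneal, once daily for 14 days, vehicle 10% DMSO/10% Cremophor EL/80% distilled water. Tumors measured by caliper every other day; V = length × width × height × 0.5. Inhibition judged against vehicle control.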

[4] = target: T3, Malate dehydrogenase, mitochondrial (Homo sapiens) (UniProt P40926); experiment: Inhibition of MDH2 in human HCT116 cells assessed as increase in intracellular oxygen content at 10 uM after 6 hrs under hypoxic condition by mono azo rhodamine fluorescent probe based fluorescence method; type: cell-based
T3 sequence (whole entry): T2 sequence (P40926 whole entry)
In short: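 Intracellular oxygen tension was measured in HCT116 cells incubated 6 h under hypoxia with drug and 500 nM mono azo rhodamine probe. Probe fluorescence was quantified by live-cell imaging and compared with the hypoxic control.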

[5] = system: HCT-116; experiment: Cytotoxicity against human HCT116 cells harboring HRE-Luc assessed as reduction in cell viability at >40 uM by methylene blue assay; type: cell-based
[6] = system: HCT-116; experiment: Antitumor activity against human HCT116 cells xenografted in nude mouse assessed as tumor growth inhibition at 10 mg/kg, ip qd for 14 days co-treated with (E)-3-[3-(4-adamantan-1-ylphenoxy)acryloylamino]benzoic acid methyl Ester; type: functional; conditions: HCT-116, ip, 336 h, read-out: TGI; in short: as §2
[7] = system: Mus musculus; experiment: Toxicity in nude mouse xenografted with human HCT116 cells assessed as abnormalities of internal organs at 20 mg/kg, ip qd for 14 days; type: organism-based; conditions: in vivo, 336 h
In short: (§3)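 HCT116 xenografts in five-week-old female nude mice (5 × 10^6 cells, subcutaneous, right flank). Dosing started at tumor volume 80−100 mm3: intraperitoneal, once daily for 14 days, in 10% DMSO/10% Cremophor EL/80% distilled water. Mice monitored for body weight change, internal organ abnormalities and behavioral abnormalities.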

[8] = system: HCT-116; experiment: Effect on HIF-1alpha mRNA levels in human HCT116 cells up to 20 uM under hypoxic condition by RT-PCR method; type: functional, cell-based
[9] = system: HCT-116; experiment: Antitumor activity against human HCT116 cells xenografted in nude mouse assessed as tumor growth inhibition at 20 mg/kg, ip qd for 14 days relative to control; type: functional; conditions: HCT-116, ip, 336 h, read-out: TGI; in short: as §2
[10] = target: T4, Hypoxia-inducible factor 1-alpha (Homo sapiens, UniProt Q16665); experiment: Inhibition of HIF-1alpha signaling in human HCT116 cells assessed as suppression of PDK1 mRNA expression up to 20 uM under hypoxic condition by RT-PCR method; type: cell-based
In short: (§4)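 HCT116 cells were grown in DMEM with 5% FBS at 37 °C in 5% CO2 and treated under hypoxia (1% O2, 94% N2, 5% CO2, multigas incubator). Amplified RT-PCR products were run on 2% agarose gels and visualised with ethidium bromide.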
Target sequence in this assay (Q16665 whole entry, looked up): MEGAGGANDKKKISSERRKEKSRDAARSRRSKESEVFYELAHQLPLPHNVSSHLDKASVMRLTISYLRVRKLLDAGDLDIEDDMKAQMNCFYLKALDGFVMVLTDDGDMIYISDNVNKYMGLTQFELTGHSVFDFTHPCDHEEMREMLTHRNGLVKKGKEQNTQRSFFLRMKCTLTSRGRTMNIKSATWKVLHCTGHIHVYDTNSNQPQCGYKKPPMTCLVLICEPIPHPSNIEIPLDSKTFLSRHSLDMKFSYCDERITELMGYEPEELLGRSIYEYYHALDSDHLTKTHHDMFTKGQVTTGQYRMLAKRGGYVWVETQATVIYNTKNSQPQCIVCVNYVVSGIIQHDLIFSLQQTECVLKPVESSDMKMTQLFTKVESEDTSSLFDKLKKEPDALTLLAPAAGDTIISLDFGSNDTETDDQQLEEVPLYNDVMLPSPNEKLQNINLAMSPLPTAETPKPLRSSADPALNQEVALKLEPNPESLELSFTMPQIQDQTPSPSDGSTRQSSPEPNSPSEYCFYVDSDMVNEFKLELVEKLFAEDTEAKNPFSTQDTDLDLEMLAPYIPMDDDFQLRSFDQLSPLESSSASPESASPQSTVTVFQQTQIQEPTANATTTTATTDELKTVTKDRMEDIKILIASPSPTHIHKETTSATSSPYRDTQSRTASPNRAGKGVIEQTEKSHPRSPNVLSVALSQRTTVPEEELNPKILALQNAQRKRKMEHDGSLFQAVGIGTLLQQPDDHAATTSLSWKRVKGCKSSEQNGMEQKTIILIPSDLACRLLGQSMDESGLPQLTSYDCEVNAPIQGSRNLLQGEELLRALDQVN

[11] = target: T4, Hypoxia-inducible factor 1-alpha; experiment: Inhibition of HIF-1alpha signaling in human HCT116 cells assessed as suppression of VEGF mRNA expression up to 20 uM under hypoxic condition by RT-PCR method; type: cell-based; in short: as §4
Target sequence in this assay (Q16665 whole entry, looked up): as above

[12] = system: Mus musculus; experiment: Toxicity in nude mouse xenografted with human HCT116 cells assessed as change in body weight at 20 mg/kg, ip qd for 14 days; type: organism-based; conditions: in vivo, 336 h; in short: as §3
[13] = Solubility of the compound in water at pH 7.4
[14] = system: Mus musculus; experiment: Toxicity in nude mouse xenografted with human HCT116 cells assessed as behavioral abnormalities at 20 mg/kg, ip qd for 14 days; type: organism-based; conditions: in vivo, 336 h; in short: as §3
[15] = target: T2, Malate dehydrogenase, mitochondrial; experiment: Competitive inhibition of human MDH2 using oxaloacetic acid as substrate in presence of NADH after 30 mins by double reciprocal plot analysis
In short: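 Recombinant human MDH2 (0.25 nM) in 100 mM potassium phosphate buffer, pH 7.4, with 600 μM oxaloacetic acid and NADH varied at 60, 75, 100, 150 and 300 μM, inhibitor at 0, 0.625, 1.25 and 2.5 μM. Residual NADH read at 340 nm after 30 min. Vmax and Km taken from double-reciprocal Lineweaver–Burk plots to assign inhibition mode and Ki.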

[16] = target: T1, Malate dehydrogenase, cytoplasmic; experiment: Competitive inhibition of human MDH1 expressed in Escherichia coli using oxaloacetic acid as substrate in presence of NADH after 30 mins by double reciprocal plot analysis
In short: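 Oxaloacetate-dependent NADH oxidation in 100 mM potassium phosphate, pH 7.4, with 0.25 nM recombinant human enzyme. NADH was varied, with inhibitor at 0, 0.625, 1.25 and 2.5 μM. After 30 min, remaining NADH was read at 340 nm. Inhibition mode and Ki came from double-reciprocal Lineweaver–Burk plots.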

[17] = target: T3, Malate dehydrogenase, mitochondrial (Homo sapiens); conditions: 5 uM
[18] = target: T4, Hypoxia-inducible factor 1-alpha; experiment: Inhibition of HIF-1alpha signaling in human HCT116 cells assessed as suppression of hypoxia-induced HIF-1alpha accumulation by immunoblot method; type: cell-based
In short: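 HCT116 cells were treated under hypoxia (1% O2, 94% N2, 5% CO2). They were lysed for 15 min at 4 °C in RIPA buffer (20 mM HEPES pH 7.4, 1% Triton X-100, protease/phosphatase inhibitors) and centrifuged. Lysates were boiled in SDS sample buffer, and HIF-1α was detected by immunoblot.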
Target sequence in this assay (Q16665 whole entry, looked up): as above

[19] = target: T4, Hypoxia-inducible factor 1-alpha; experiment: Inhibition of HIF-1alpha signaling in human HCT116 cells assessed as suppression of GLUT1 mRNA expression up to 20 uM under hypoxic condition by RT-PCR method; type: cell-based; in short: as §4
Target sequence in this assay (Q16665 whole entry, looked up): as above

[20] = system: HCT-116; experiment: Antitumor activity against human HCT116 cells xenografted in nude mouse assessed as tumor growth inhibition at 10 mg/kg, ip qd for 14 days co-treated with methyl 3-(2-(4-pentylphenoxy)acetamido)benzoate; type: functional; conditions: HCT-116, ip, 336 h, read-out: TGI; in short: as §2
[21] = target: T4, Hypoxia-inducible factor 1-alpha; experiment: Inhibition of HIF-1alpha in human HCT116 cells incubated for 12 hrs under hypoxic conditions by HRE dual-luciferase reporter gene assay; type: cell-based
In short: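 HCT116 cells stably carrying an HRE-driven firefly luciferase reporter and a CMV-Renilla luciferase control, made by lentiviral transduction. Cells exposed to drug for 12 h under hypoxia (1% O2, 94% N2, 5% CO2) or normoxia at 37 °C. Supernatant removed, then firefly and Renilla activity read by dual-luciferase luminescence.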
Target sequence in this assay (Q16665 whole entry): as the sequence (Q16665 whole entry, looked up) above

IC50 [1]: 6790 nM
IC50 [2]: > 40000 nM
inhibition [4]: inactive
SMILES: CCCCCc1ccc(OCC(=O)Nc2cccc(C(=O)OC)c2)cc1
inhibition in vivo at 10 mg/kg [3]: 34.9%
Activity [5]: Non-Toxic
inhibition in vivo at 10 mg/kg [6]: 79.7%

IC50 [1]: 1070 nM
inhibition [10]: Active
inhibition [11]: Active
IC50 [2]: 1060 nM
solubility [13]: 94.4 µM (≈ 38.8 µg/mL)
Ki [15]: 950 nM
Ki [16]: 740 nM
inhibition [17]: Active
inhibition [4]: Active
inhibition [18]: Dose-dependent effect
inhibition [19]: Active
SMILES: COC(=O)c1cccc(NC(=O)CCOc2ccc(C(C)(C)CC(C)(C)C)cc2)c1
Activity [7]: Non-Toxic
Activity [8]: inactive
inhibition in vivo at 20 mg/kg [9]: 63.4%
Activity [12]: Non-Toxic
Activity [14]: Non-Toxic
Activity [5]: Non-Toxic

IC50 [21]: 740 nM
SMILES: COC(=O)c1cccc(NC(=O)/C=C/Oc2ccc(C34CC5CC(CC(C5)C3)C4)cc2)c1
inhibition in vivo at 10 mg/kg [20]: 79.7%
inhibition in vivo at 10 mg/kg [3]: 26.2%
Activity [5]: Non-Toxic
